Assay outcomes from PubChem BioAssay.
SR-BI DiI inh: mouse SR-BI HDL lipid transfer inhibition. Q61009. ldlA[mSR-BI] CHO cells, DiI-HDL uptake fluorescence, 3 h. inhibition, % at 12.5 µM. 320,000 tested, 0.96% active;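 active = mean replicate inhibition of at least 70% and a set share of replicates each scoring 70 or more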
FXN GAA850 act: increases GAA850 frataxin promoter reporter activity | activation, % at 6 µM | 360,000 tested, 0.56% active | HEK293 lucGAA850 FXN promoter luciferase reporter, 24 h; percent of 10 µM SAHA response;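 active = activation above the average of all compounds screened plus 3 SD, cutoff fixed separately per campaign, cut at about 7.5% in these data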
ABCB6 inh MLPCN: inhibitors of human ABC transporter ABCB6; K562-ABCB6 porphyrin accumulation, flow cytometry, 1 h; stronger effect = lower value; fluorescence ratio to DMSO, % at 10 µM; 360,000 tested, 0.19% active; AID 602162;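 active = fluorescence ratio to DMSO below 75%, the collection mean minus 3 SD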;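 note: signal is porphyrin accumulated inside mitochondria; lower ratio means ABCB6 inhibition with less porphyrin fluorescence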
HIF activator: HIF pathway transcriptional activation | U2OS HRE-luciferase reporter, luminescence; normalized: DMSO 0%, desferrioxamine 100% | activation, % at 7.5 µM (by protocol) | 300,000 tested, 0.32% active | AID 1910;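 active = mean activation of at least 10% of the iron chelator positive control signal, with at least half of replicates also reaching 10%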
SR-BI DiI-HDL act: SR-BI HDL lipid transfer activation | CHO ldlA[mSR-BI] cells, DiI-HDL uptake fluorescence, 3 h; 100 = double the neutral-control signal | activation, % at 12.5 µM | 320,000 tested, 0.096% active | AID 504775;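 active = mean replicate activation of at least 60% and every replicate at or above 60%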
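material = CHO ldlA[mSR-BI] cells | medium = Ham's F12 with 0.5% BSA, HEPES 25 mM, pH 7.4 | reagent = fluorescent DiI-HDL, 10 µg/mL final | compound dosing = single-point compound dose | incubation = 3 h, 37 °C | measured by = bottom-read fluorescence, 550/595 nm | measure = HDL uptake via cellular fluorescence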
AHR activator: activates the human aryl hydrocarbon receptor. P35869. AHR-responsive luciferase reporter cells, luminescence. activation, % at 5 µM. 320,000 tested, 2.5% active; in the data active = activation above about 47%
Target sequence (P35869 whole entry, looked up): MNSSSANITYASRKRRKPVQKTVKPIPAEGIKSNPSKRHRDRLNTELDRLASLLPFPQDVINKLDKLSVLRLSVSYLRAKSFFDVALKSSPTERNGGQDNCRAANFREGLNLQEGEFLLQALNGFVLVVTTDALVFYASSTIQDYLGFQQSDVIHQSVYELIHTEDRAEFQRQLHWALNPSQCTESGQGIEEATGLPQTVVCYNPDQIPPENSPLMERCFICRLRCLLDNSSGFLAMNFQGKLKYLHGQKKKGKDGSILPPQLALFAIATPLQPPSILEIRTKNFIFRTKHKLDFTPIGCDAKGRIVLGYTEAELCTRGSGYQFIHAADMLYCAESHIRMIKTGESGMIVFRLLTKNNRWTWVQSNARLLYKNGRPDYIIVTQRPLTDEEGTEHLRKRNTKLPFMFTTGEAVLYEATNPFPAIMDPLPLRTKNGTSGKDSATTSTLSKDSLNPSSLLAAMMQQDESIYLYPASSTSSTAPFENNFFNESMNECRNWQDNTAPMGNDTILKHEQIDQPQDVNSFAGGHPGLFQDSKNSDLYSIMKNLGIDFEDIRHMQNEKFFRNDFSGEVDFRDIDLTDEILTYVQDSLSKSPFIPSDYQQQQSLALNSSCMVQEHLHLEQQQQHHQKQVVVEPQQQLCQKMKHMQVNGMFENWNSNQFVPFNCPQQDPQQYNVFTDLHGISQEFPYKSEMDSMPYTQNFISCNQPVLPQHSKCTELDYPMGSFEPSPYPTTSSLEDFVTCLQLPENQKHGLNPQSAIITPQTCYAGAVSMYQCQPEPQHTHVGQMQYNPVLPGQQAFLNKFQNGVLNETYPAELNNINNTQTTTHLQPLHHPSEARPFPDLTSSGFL
GAA30 FXN cntr: counter-screen for GAA850 frataxin promoter activators: GAA30 promoter activation | shares compounds with FXN GAA850 act | HEK293 lucGAA30 FXN promoter luciferase, 24 h; DMSO = 0%, 5 µM ipriflavone = 100% | activation, % at 6 µM | 1,900 tested, 66% active | AID 588350;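 active = mean activation above the mean of solvent-only control wells plus 3 SD, cut at about 22% in these data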;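 note: counterscreen of GAA850 promoter hits where activity marks nonselective or luminescence artifacts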
FXN GAA850 conf: GAA850 FXN promoter activation confirmation | shares compounds with FXN GAA850 act | 1,900 tested, 86% active | HEK293 lucGAA850 FXN promoter luciferase reporter, 24 h; 100% = activation by SAHA | activation, % at 6 µM | AID 588351;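 active = mean activation above a set limit taken from the primary screen, cut at about 8% in these data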
A number is an active result; – = inactive; ? = inconclusive; · = no result given. Hits are enriched below; roughly 3.9% of the tested compounds scored in any of these assays.

SMILES | SR-BI DiI inh | FXN GAA850 act | ABCB6 inh MLPCN | HIF activator | SR-BI DiI-HDL act | AHR activator | GAA30 FXN cntr | FXN GAA850 conf
COc1ccc(S(=O)(=O)NNC(=O)C23CC4CC(CC(C4)C2)C3)cc1[N+](=O)[O-] | – | – | – | – | – | – | · | ·
Cc1ccc(C(=O)NCCCn2ccnc2)cn1 | – | – | – | – | – | – | · | ·
Oc1ccc(CN2CCN(c3ccccc3)CC2)c2cccnc12 | – | – | – | – | – | – | · | ·
CCOC(=O)/C(=N\Nc1ccc(Cl)cc1)c1csc(Nc2ccccc2)n1 | 110 | 8.0 | – | – | – | – | 34 | 24
Cc1cc(C)c2c(N)c(C(=O)Nc3ccc([N+](=O)[O-])cc3)sc2n1 | – | 9.4 | – | – | – | – | 97.8 | 31.7
Cc1ccc(-n2c(C)c(C)c3c(NCCO)ncnc32)cc1 | – | 7.9 | – | – | – | – | 89.2 | 30.9
Cn1cc(Br)c(C(=O)Nc2sc3c(c2C(N)=O)CCC3)n1 | – | – | – | – | – | – | · | ·
CC(=O)c1ccc2oc3ccccc3c(=O)c2c1 | – | 8.6 | – | – | – | – | 87 | 33
COc1ccc(/C=C2\SC(=N)N(c3ccc(F)cc3)C2=O)cc1OC | – | 8.3 | – | – | – | – | – | 15
C=C1CCN([C@@H](CC(C)C)C(=O)Nc2ccc(OC)cc2)S(=O)(=O)c2ccccc21 | – | 14.2 | – | – | – | – | 22.2 | 10.9
CNc1nc(NCCOc2ccccc2Cl)c2sccc2n1 | · | 9.0 | – | · | · | · | 24 | 11
CN1CCc2c(sc(NC(=O)c3cc4cc([N+](=O)[O-])ccc4s3)c2C(N)=O)C1 | · | · | · | – | · | · | · | ·
COc1ccccc1C(=O)Nc1ccc(C(=O)/C=C/c2cccs2)cc1 | – | 8.5 | – | – | – | – | 22.5 | 12.6
CCOC(=O)c1cnc2cc3c(cn2c1=O)CCCC3 | – | 8.2 | – | – | – | – | 98 | 34
COc1cc(C#Cc2ccc3cc(CCO)oc(=O)c3c2)cc(OC)c1 | – | 7.8 | – | · | – | – | 106.4 | 37.6
Cn1nc(-c2ccc(C(=O)Nc3cccnc3)cc2)c2ccccc2c1=O | – | – | – | – | – | – | · | ·
C=CCC(NCc1ccccc1)c1ccc(Cl)cc1 (centres undefined) | – | – | – | – | – | – | · | ·
CN(C(=O)c1cc(COc2ccc(F)c(F)c2)on1)C1CCOC1 (centres undefined) | – | – | – | – | – | – | · | ·
C[C@H](CO)N1C[C@H](C)[C@H](CN(C)C(=O)c2ccccc2)OCc2ccccc2-c2c(n(C)c3ccccc23)C1=O | · | 8.5 | – | · | · | · | – | –
CC1(C)C(=O)NCCN1C(=O)CCC(=O)O | – | 7.9 | – | – | – | – | – | –
OC(CNCC1CCCCC1)COc1ccccc1 (centres undefined) | · | – | – | – | · | – | · | ·
N/C(=N\OC(=O)c1ccc(Cl)cc1Cl)c1ccc(Cl)cc1 | – | – | – | – | – | – | · | ·
CCOC(CN=c1nc(N(C)C)ss1)OCC | – | 8.2 | – | · | – | · | – | 10.3
COCCNC(=O)CCSCc1ccccc1F | – | – | – | – | – | – | · | ·
O=S1(=O)N=C(Nc2ccc(O)c(CN3CCCCC3)c2)c2ccccc21 | – | – | – | · | – | – | · | ·
SMILES | SR-BI DiI inh | FXN GAA850 act | ABCB6 inh MLPCN | HIF activator | SR-BI DiI-HDL act | AHR activator | GAA30 FXN cntr | FXN GAA850 conf
COc1ccc(Cc2noc(CN3CCN(Cc4cccc(Cl)c4)CC3)n2)cc1OC | – | – | – | – | – | – | · | ·
O=C(O)c1ccc(-c2nc(-c3ccc(Cl)cc3Cl)cs2)cc1 | – | 8.2 | – | – | – | – | 112.6 | 43.6
Cc1nn(-c2nnc(NC3CCCCC3)nn2)c(C)c1Br | – | 8.6 | – | – | – | – | 124 | 40
C=C1CCN([C@@H](Cc2ccccc2)C(=O)NCCC(C)C)S(=O)(=O)c2ccccc21 | – | 8.0 | – | – | – | – | – | –
Cn1nc(C(=O)NC2CCCc3ccccc32)ccc1=O (centres undefined) | – | – | – | – | – | – | · | ·
COc1ccc(C2CC(=O)N(C)c3ccccc3S2)cc1OC (centres undefined) | – | 8.4 | – | – | – | – | 121.6 | 45.4
COc1ccc(-c2csc(-c3ccc(C(=O)O)cc3)n2)cc1 | – | 9.8 | – | – | – | – | 84.7 | 36.5
NC(=O)c1cc([N+](=O)[O-])c(Cl)cc1NCc1ccncc1 | – | – | – | · | – | – | · | ·
COc1ccc(/C=C2\SC(=O)N(CCC(=O)Nc3ccccc3)C2=O)cc1OC | – | – | – | – | – | – | · | ·
O=C(CCl)Nc1c(C(=O)Nc2ccc3c(c2)OCCO3)oc2ccccc12 | – | – | – | – | – | – | · | ·
CC(C)(C)c1ccc(-c2nc(C#N)c(NCCCn3ccnc3)o2)cc1 | – | – | – | – | – | – | · | ·
COc1cccc(OC)c1C(=O)Nc1cccc(-c2nc3ccccc3[nH]2)c1 | – | – | – | – | – | – | · | ·
N#C/C(=C/c1ccc(N2CCOCC2)o1)c1ccc(Cl)cc1 | 85 | 20 | – | – | – | – | 119 | 47
C[C@@H]1CN([C@H](C)CO)C(=O)CCCn2nncc2CO[C@H]1CN(C)Cc1ccccc1C(F)(F)F | · | – | – | · | · | · | · | ·
CC(C)OP(=O)(Nc1cccc2ccccc12)OC(C)C | – | 11.7 | – | – | – | – | 25.1 | 11.6
O=C(/C=C/c1ccccc1[N+](=O)[O-])c1ccccc1Br | – | 9.0 | – | – | – | – | 75 | 43
COc1ccc(C(O)c2ncc(-c3ccccc3)[nH]2)c(OC)c1 (centres undefined) | · | – | – | · | · | · | · | ·
C=CCn1c2ccccc2c(=O)c2cc(C#Cc3ccccn3)ccc21 | ? | 9.0 | – | · | – | – | 140 | 44
O=C(NCc1ccco1)C1CCC(N2C(=O)C3C4CCC(C4)C3C2=O)CC1 (centres undefined) | – | – | – | – | – | – | · | ·
COC(=O)c1[nH]c2cc(OC)c(OC)cc2c1NC(=O)Oc1ccccc1 | – | – | – | – | – | – | · | ·
Cc1cc(C)c2sc(N)nc2c1 | · | – | – | · | · | – | · | ·
O=C1Nc2ccc(Br)cc2/C1=C/C(=O)c1ccccc1 | – | 11.3 | – | · | – | · | – | 16.6
O=C(/C=C/c1ccccc1)Nc1cc(NC(=O)/C=C/c2ccccc2)cc(C(=O)O)c1 | – | – | – | – | – | · | · | ·
Cc1ccc2nc(NC(=O)COC(=O)c3ccc(Br)o3)sc2c1 | – | 9.4 | – | · | – | – | 87.5 | 28.5
